Mot1-301 SUMO: SUMOylation pathway inhibition by Mot1-301 growth rescue; S. cerevisiae Mot1-301 growth rescue, ATP luminescence, 38.5C; percent above DMSO median, 100 means doubled; growth rescue, % at 18.8 µM; hit rate 1% among 320,000;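 active = every valid replicate shows activation above 250% relative to neutral control wells; inactive = the rest, any valid replicate at or below 250%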;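 also: OY570 slx delta 5 strain wells were the positive control but not used for scaling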
PolyA inh: yeast polyadenylation inhibition. activity score, % at 12 µM. hit rate 0.02% among 300,000. S. cerevisiae SKY197-pL101 polyadenylation reporter, beta-gal luminescence; efflux-impaired pdr1/pdr3 knockout yeast; score 100 = 6 SD above DMSO;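 active = lowest replicate activity score at least 50, where 100 means six control SD above control mean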;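 also: yeast exposed to compound for 9 h at 30 °C; higher score means more reporter readthrough which indicates perturbed polyadenylation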
IMP-1 inhibitor: blocks Pseudomonas aeruginosa IMP-1 metallo-beta-lactamase. purified IMP-1, nitrocefin hydrolysis, epi-absorbance fluorescence. inhibition, % at 5.6 µM. hit rate 0.45% among 290,000. AID 1556;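 active = inhibition above the mean plus 3 SD of all compounds in the same screening run, cut at about 4.5% in these data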;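 also: 0% = IMP-1 with DMSO and 100% = DMSO wells lacking enzyme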
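System: purified IMP-1; amount: IMP-1 0.2 nM before substrate addition; compound: single dose, 5.6 µM; times: 25 °C, 15 min preincubation, 25 min reaction; signal: Epi-absorbance via hydrolysed-nitrocefin quenching of white-plate fluorescence, 480/530 nm, EDTA stop; benchmarks: DMSO with and without IMP-1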
NALP1 inh: inhibitors of NALP1 inflammasome in yeast; S. cerevisiae NALP1/ASC/caspase-1 growth, X-gal OD620, 72 h; inhibition, % at 10 µM; hit rate 0.61% among 280,000; AID 2071; in the data active = inhibition mostly above about 24%, no sharp cut-off; inactive = mostly below about 32%
NLRP3 yeast inh: inhibitors of NALP3 inflammasome in yeast; AID 2825; Yeast reconstituted NLRP3/ASC/caspase-1, beta-gal luminescence, 24 h; inhibition, % at 10 µM; hit rate 0.39% among 330,000;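 active = inhibition of 50% or more; inactive = inhibition below 50%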;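 also: plate controls were induced DMSO wells for no effect and uninduced yeast grown without galactose for full effect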
VIM-2 inhibitor: blocks Pseudomonas aeruginosa VIM-2 metallo-beta-lactamase; purified VIM-2, nitrocefin hydrolysis, epi-absorbance fluorescence; inhibition, % at 5.6 µM; hit rate 0.89% among 290,000;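 active = inhibition above the mean of all tested compounds plus 3 SD, cutoff set per screening run, cut at about 7.5% in these data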;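 also: red hydrolysis product quenches plate fluorescence so inhibitors raise well fluorescence; 0% = enzyme with DMSO and 100% = DMSO without enzyme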
The depositor's hits bear a star; / = no result shown; + = active, no number; ! = not confirmed by another sample. An excerpt weighted towards active compounds, which were near 2.9% of everything screened.

SMILES | Mot1-301 SUMO | PolyA inh | IMP-1 inhibitor | NALP1 inh | NLRP3 yeast inh | VIM-2 inhibitor
Cc1c(CBr)[n+](=O)c2c(n1[O-])C(Br)CCC2Br (stereo not drawn) | 10 | -12 | -4 | 42* | 22 | -2
Cc1ccc(S(=O)(=O)c2cc3c(=O)n4ccccc4nc3n(CCc3ccccc3)c2=N)cc1 | -2 | -5 | -1 | 32* | -6 | 3
COc1cccc(C=O)c1OCCCOc1cccc2cccnc12 | 142 | -15 | 1 | 29* | 2 | 1
c1ccc(-c2nc(-c3ccccn3)no2)cc1 | -42 | -21 | -4 | -66 | 12 | -7
O=C(O)Cc1ccc(C(=O)c2ccc(Cl)cc2Cl)s1 | 11 | 19 | 0 | -2 | 10 | -1
CCn1cc(S(=O)(=O)c2ccc(C)cc2)c(=O)c2cc(F)c(N3CCN(C)CC3)cc21 | -10 | 9 | 0 | 17 | -3 | 7.9*
Cc1ccc(NC(=O)CN(C)C(=O)CCC(=O)c2cccs2)cc1 | 164 | 12 | 8.9* | 25 | -1 | -2
CCCCCC(=O)Nc1cc(S(=O)(=O)N2CCOCC2)ccc1N1CCCCC1 | -5 | -13 | / | / | 14 | /
CC(C)[C@H](NC(=O)N1CCn2c1nc1ccccc12)C(=O)NCC1CCCO1 (stereo partly drawn) | -7 | -6 | -1 | 17 | -1 | -4
CC(Oc1cc2oc(=O)c3c(c2cc1Cl)CCC3)C(=O)NCCCN1CCCC1=O (stereo not drawn) | 7 | -23 | -5 | -10 | 9 | 9.1*
Cc1ccc(SCC(=O)N(C)CC(=O)Nc2cccc(F)c2)c(C)c1 | 8 | -8 | / | / | 11 | /
COc1cc(CNCc2cc(OC)ccc2OC)cc(OC)c1 | 129 | 1 | -2 | 2 | 17 | -2
CC1CCN(S(=O)(=O)c2c[nH]c(=O)[nH]c2=O)CC1 | 4 | 16 | / | / | 19 | /
CCOc1ccc(-c2cc(NC(=O)Cn3ncc4c3-c3ccccc3OC4)on2)cc1OCC | 16 | -2 | -4 | 44* | 10 | -2
O=C(Nc1ccc(Cl)cc1)OC(CN1CCCCC1)C(F)(F)F (stereo not drawn) | 1 | 10 | -1 | 25* | 31 | 0
CC1CCCCC12NC(=O)N(CC(=O)Nc1ccccc1-c1ccccc1)C2=O (stereo not drawn) | 5 | 24 | -1 | 37* | 17 | -2
COc1ccc(CC(=O)Nc2cccc(-c3ccc4nncn4n3)c2)cc1OC | -2 | -18 | -2 | 5 | -13 | 0
CC(C)Cn1cc(C(=O)NCCCN2CCC(C)CC2)c2c3ccccc3n(C)c2c1=O | -17 | 1 | / | / | 4 | /
O=C(CC(CC(=O)c1ccccc1)C(=O)O)c1ccccc1 | -6 | 6 | -4 | -10 | 4 | 8.9*
CN(C)c1ccc(C(=S)N2CCCCCC2)cc1 | -3 | -12 | 5.5* | 12 | -5 | -2
O=C(CSc1cc(Cl)ccc1Cl)NC1CCCC1 | 22 | -8 | -3 | 17 | 28 | -2
N/C(=N\c1nc2c(c(=O)[nH]1)CCCC2)Nc1ccccc1 | -1 | -3 | -3 | 26 | 8 | -2
Cc1ccc(S(=O)(=O)NCC(=O)OCc2ccccc2Br)cc1 | -19 | -4 | 0 | -30 | 7 | 0
COc1ccc(NS(=O)(=O)c2ccc(NC(C)=O)cc2)c(OC)c1 | 29 | 19 | -3 | 8 | 20 | -3
O=C(NCc1ccc(F)cc1)C1CCN(c2cnccn2)CC1 | 5 | 2 | -2 | -3 | 6 | -7
SMILES | Mot1-301 SUMO | PolyA inh | IMP-1 inhibitor | NALP1 inh | NLRP3 yeast inh | VIM-2 inhibitor
COc1ccc(N2CCN(C(=O)CCCn3c(=O)c4cccn4c4cccnc43)CC2)cc1 | -11 | 13 | -2 | -6 | -1 | 0
Cc1ccc(-n2c(Cl)c(Cl)nc(Cl)c2=O)cc1 | 27 | / | 0 | 124* | / | -1
COc1ccc(-c2sc(C(=O)c3ccc(Cl)cc3Cl)cc2CC(=O)O)cc1 | -10 | 2 | -1 | 11 | 16 | 11*
C=CCc1ccc(OCCCCOc2ccc(C(=O)O)cc2)c(OC)c1 | 4 | 7 | -2 | 1 | 37 | -4
COC(=O)CCC(=O)OC1(C)C(=O)C2=CN(Cc3ccccc3)C(c3ccc(OC)cc3)=CC2=C(Br)C1=O (stereo not drawn) | 16 | -15 | / | / | 15 | /
CN(Cc1ccccc1C#N)S(=O)(=O)c1cccs1 | -11 | -24 | -2 | 2 | 27 | 2
Cc1cc(Br)ccc1OCCn1ccnc1 | 0 | 6 | -2 | 55* | 27 | -1
CCCCN1C(=O)/C(=C2\SC(N3CCOCC3)=NC2=O)c2ccccc21 | -21 | 5 | -5 | -2 | 26 | 5
CC1(C)OC(=O)N(c2ccccc2)C12C=Cc1c(ccc3ccccc13)O2 (stereo not drawn) | 274* | -57 | -1 | 23 | -2 | -2
CCC1=Nc2ccccc2-c2nnc(SC)nc2O1 | -3 | -4 | -2 | 3 | 10 | 10*
Cc1ccc(NC(=O)CSCC(=O)N(C)CC(=O)Nc2ccccc2C(F)(F)F)cc1 | / | / | / | / | 4 | /
Cc1c(NC(=O)COC(=O)c2cccn2C)c(=O)n(-c2ccccc2)n1C | -10 | / | / | / | 0 | /
COc1ccc(CNCCC(c2ccccc2)c2ccc3c(c2)OCO3)cc1 (stereo not drawn) | -4 | -17 | 0 | 27* | 42 | 2
COC(=O)C(NC(=O)CCc1c(C)nc2c(c(C)nn2-c2ccccc2)c1C)C(C)C (stereo not drawn) | -30 | 0 | 4.6* | 32 | 0 | 2
O=C(c1cncc(Br)c1)N1CCN(S(=O)(=O)c2ccc(Cl)cc2)CC1 | 306* | 15 | -2 | -2 | 4 | 1
Cc1nc2ccccn2c(=O)c1CCN1CCC(C(=O)c2ccc(F)cc2)CC1 | 427*! | -19 | -2 | 26 | 12 | -1
COc1ccc(S(=O)(=O)N2CCN(CC(=O)NC(Cc3ccccc3)C(C)=O)CC2)cc1 (stereo not drawn) | 8 | / | / | / | 19 | /
COc1cccc(CNC(=O)c2ccc(NC(=O)CC3SC(N4CCCC4)=NC3=O)cc2)c1 (stereo not drawn) | 1 | / | / | / | 1 | /
Cc1cccn2c(=O)c3cc(C(=O)NCC4CCCO4)c(=N)n(C4CCCCC4)c3nc12 (stereo not drawn) | 11 | 7 | -1 | 10 | 6 | 8.0*
CCc1cc(=O)oc2c3c(cc(OCC(=O)NCc4ccccn4)c12)OC(C)(C)CC3 | 0 | -5 | -4 | 21 | 4 | 0
Cc1c(-c2ccc(Cl)cc2)oc(=O)c2c(N)n(-c3ccccc3)nc12 | 1 | -23 | 0 | 11 | 12 | -1
CC(=O)Nc1ccc2c(CSc3nncs3)cc(=O)oc2c1 | 64 | 8 | 5.4* | / | -3 | 3
O=C(NCc1ccco1)c1ccc(N2CCCCC2)c([N+](=O)[O-])c1 | 812* | -10 | -2 | 46 | 24 | 0
COC(=O)CN(c1cc(OC)ccc1OC)S(=O)(=O)c1ccc(OC)c(OC)c1 | / | 6 | -2 | 29* | 15 | -3

Compound activity: PubChem BioAssay, several laboratories
